Only some compounds are listed: those with a hit (about 1.6% of all), similar ones and a draw of the others.
TDP2 inh: blocks human TDP2 phosphodiesterase activity | O95551 | recombinant TDP2, T5PNP hydrolysis, p-nitrophenol absorbance 415 nm | inhibition, % at 12.8 µM | hit rate 0.34% among 370,000 | AID 720702;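 active means inhibition above the mean of all tested compounds plus 3 SD, set per campaign, cut at about 25% in these data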
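Assay system: recombinant human TDP2 / Reagent: T5PNP substrate at 5 mM, a TopII-DNA adduct mimic / Measured by: epi absorbance from released p-nitrophenol / Evaluation: % inhibition relative to enzyme-containing and enzyme-free wells / Control set: enzyme-free and DMSO wells / Replicates: each compound tested once, singlicate / Schedule: enzyme reaction with compound for 2 h at 37 °C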
UHRF1 MBD2 ctr: blocks human UHRF1 binding to methylated DNA; inhibition, % at 4.4 µM; UHRF1 binding to methylated oligo, TR-FRET; hit rate 0.75% among 370,000; AID 687016; Q96T88; in the data active means inhibition above about 21%;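 further: UHRF1 SRA domain binding a hemimethylated CpG hairpin DNA probe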
Target sequence (Q96T88 whole entry, looked up, the tested form may be a part): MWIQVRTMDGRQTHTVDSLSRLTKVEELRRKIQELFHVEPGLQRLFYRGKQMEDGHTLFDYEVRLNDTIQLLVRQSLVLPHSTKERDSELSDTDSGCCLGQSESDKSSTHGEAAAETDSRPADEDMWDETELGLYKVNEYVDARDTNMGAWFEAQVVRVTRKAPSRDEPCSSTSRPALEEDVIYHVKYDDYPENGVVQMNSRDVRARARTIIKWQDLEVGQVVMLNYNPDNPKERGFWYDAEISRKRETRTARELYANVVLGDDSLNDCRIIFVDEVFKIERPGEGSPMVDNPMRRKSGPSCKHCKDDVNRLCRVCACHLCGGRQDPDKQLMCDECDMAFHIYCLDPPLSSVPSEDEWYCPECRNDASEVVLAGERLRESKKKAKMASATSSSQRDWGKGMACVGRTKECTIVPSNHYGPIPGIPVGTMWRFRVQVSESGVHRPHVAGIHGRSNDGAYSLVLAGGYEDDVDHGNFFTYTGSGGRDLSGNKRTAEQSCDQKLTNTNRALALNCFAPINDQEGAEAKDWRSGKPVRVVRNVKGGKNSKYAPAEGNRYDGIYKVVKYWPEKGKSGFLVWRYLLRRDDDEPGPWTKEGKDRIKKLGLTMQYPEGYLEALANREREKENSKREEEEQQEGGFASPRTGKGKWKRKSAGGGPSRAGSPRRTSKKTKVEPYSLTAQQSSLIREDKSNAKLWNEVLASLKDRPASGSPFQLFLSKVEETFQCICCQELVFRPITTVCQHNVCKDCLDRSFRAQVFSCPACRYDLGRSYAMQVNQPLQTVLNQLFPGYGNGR
LEDGF integ inh: blocks HIV-1 LEDGF/p75-dependent DNA integration. hit rate 0.64% among 370,000. TR-FRET IN-LEDGF/p75 DNA integration, Eu/Cy5. inhibition, % at 3.7 µM;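 active means inhibition above the screen-wide mean plus 3 SD, cut at about 13% in these data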;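 further: signal is the Cy5 over europium emission ratio at 671 and 618 nm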
MBD2 inh: MBD2-methylated oligo binding inhibition | TR-FRET, MBD2 binding to methylated oligonucleotide | inhibition, % at 4.4 µM | hit rate 0.31% among 370,000; in the data active means inhibition above about 13%
IN multimer act: counter-screen for LEDGF/p75 integration inhibitors: HIV-1 integrase multimerization activators | shares compounds with LEDGF integ inh | TR-FRET HIV-1 integrase multimerization, biochemical | activation, % at 7.7 µM | hit rate 17% among 2,000; in the data active means activation above about 8.9%
TRFRET interf: TR-FRET optical interference, LEDGF/p75 integration counter-screen; shares compounds with LEDGF integ inh; TR-FRET optical interference counterscreen, HIV-1 IN multimerization; inhibition, % at 7.7 µM; 2,000 tested, under 10 active;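 active means inhibition above the mean over all tested compounds plus 3 SD, which no compound reached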
IN-LEDGF confirm: confirmation of HIV-1 LEDGF/p75-dependent integration inhibitors; shares compounds with LEDGF integ inh; inhibition, % at 3.7 µM; AID 1053136; hit rate 36% among 2,000; TR-FRET LEDGF/p75-dependent HIV-1 integration, biochemical; in the data active means inhibition above about 14%
Numbers stand for hits; i = inactive; nt = no result given.

SMILES | TDP2 inh | UHRF1 MBD2 ctr | LEDGF integ inh | MBD2 inh | IN multimer act | TRFRET interf | IN-LEDGF confirm
O=C1C2C3C=CC(C3)C2C(=O)N1c1ccccc1OS(=O)(=O)c1ccccc1 (stereo not drawn) | i | i | 21 | i | i | i | i
N#Cc1nc(-c2cccs2)oc1NCc1ccccc1 | i | i | 14 | i | i | i | 17
COCCN1C(=O)[C@H]2C[C@@]13O[C@H](c1ccccn1)N=C3CC1c3ccccc3C[C@@]12C (stereo partly drawn) | i | i | i | i | nt | nt | nt
OCC[C@H]1C[C@H](O)[C@@H](O)[C@@]2(OCc3ccccc32)O1 | i | i | i | i | nt | nt | nt
O=C(O)c1cc(O)c2c(c1)C(=O)c1cc(O)cc(O)c1C2=O | i | 26 | 20 | i | 44 | i | 25
CC(=O)Nc1ccc(-c2ccnc3c2CC(C(=O)Nc2cccc(N(C)C)c2)O3)cc1 (stereo not drawn) | i | i | 24 | i | i | i | i
Cc1ccccc1C1CCC2(CCC(=O)N2CC[C@@H](O)c2ccccc2)CC1 (stereo partly drawn) | i | i | i | i | nt | nt | nt
C[C@H]1CN(C(=O)OC(C)(C)C)CCN1c1ccc(N2CCS(=O)(=O)CC2)c(C#N)c1 | i | i | i | i | nt | nt | nt
Cc1ccc(S(=O)(=O)N2C(N)=C(C(=O)NCc3ccc(Br)cc3)C(c3ccc(Cl)cc3)C2C(=O)c2ccccc2)cc1 (stereo not drawn) | i | i | i | i | nt | nt | nt
COc1cc2cccc(OC)c(=O)c2c(O)c1OC | i | i | i | i | nt | nt | nt
N=C1/C(=C\c2coc3ccccc3c2=O)C(=O)N=C2SC=CN12 | i | i | 15.2 | i | i | i | 26.5
CCCCN(C(=O)c1cccc(N2C(=O)c3ccccc3C2=O)c1)c1c(N)n(CC(C)C)c(=O)[nH]c1=O | i | i | i | i | nt | nt | nt
Cc1ccc(/C=c2\s/c(=C(/C#N)C(=O)N3CCCC3)n(Cc3ccco3)c2=O)s1 | i | i | 14 | i | i | i | i
C[C@@H]1NC(=O)N[C@@H]1CCCCCC(=O)O | i | i | 82 | i | i | i | 74
CC(=O)C1=C(C)N(CC(C)C)C(=S)NC1c1ccc(Br)cc1 (stereo not drawn) | i | i | i | i | nt | nt | nt
CCn1ncc(NC(=S)Nc2ccc(OC)c(OC)c2)c1C(N)=O | i | i | 14 | i | i | i | i
CCn1c(=O)c(C(=O)CN2CCN(S(=O)(=O)c3cc(C)ccc3C)CC2)c(N)n(Cc2ccccc2)c1=O | i | i | 50 | i | i | i | i
O=C(CN1CCN(S(=O)(=O)c2ccc(Cl)c(Cl)c2)CC1)N1CCCCC1 | i | i | 17.0 | i | i | i | i
OC(C#CCN1CCCCCC1)(c1ccccc1)c1cccnc1 (stereo not drawn) | i | i | i | i | nt | nt | nt
O=C(O)CCCN1C(=O)C2C3CCC(C3)C2C1=O (stereo not drawn) | i | i | i | i | nt | nt | nt
CCOc1ccc(N2CSC3=C(C#N)C(c4ccco4)CC(=O)N3C2)cc1 (stereo not drawn) | 34 | 67 | 47 | 29 | 15 | i | 41
CCCCn1c(=O)[nH]c2nc3cc(N)ccc3nc2c1=O | i | i | 17 | i | i | i | i
O=C(Nc1ccc(N2CCOCC2)c2nonc12)C1CCCC1 | i | i | i | i | nt | nt | nt
Cc1ccc(OC2CCN(C(=O)[C@H]3O[C@@H](n4cnc5c(N)ncnc54)[C@H](O)[C@@H]3O)CC2)cc1 | i | i | i | i | nt | nt | nt
CSc1ccc(S(=O)(=O)NCC(=O)OCC(=O)NCCc2ccccc2)cc1[N+](=O)[O-] | i | i | i | i | nt | nt | nt
SMILES | TDP2 inh | UHRF1 MBD2 ctr | LEDGF integ inh | MBD2 inh | IN multimer act | TRFRET interf | IN-LEDGF confirm
CN(CC(=O)Nc1cc([N+](=O)[O-])ccc1Cl)Cc1ccc(Br)cc1 | i | i | 13.6 | i | i | i | i
O=S1(=O)c2ccc(Br)cc2OC[C@H](Cc2ccccc2)N1Cc1cn(CCC2OCCO2)nn1 | i | i | i | i | nt | nt | nt
Nc1c(C(=O)Nc2ccc(F)cc2)sc2nc(-c3ccco3)ccc12 | i | i | i | i | nt | nt | nt
COC(=O)[C@]12C[C@H](CC(=O)N3CCN(C(=O)c4ccco4)CC3)C(=O)N(CCc3ccc(OC)c(OC)c3)C1=C[C@H](COCc1ccccc1)O[C@@H]2C | i | i | i | i | nt | nt | nt
Cc1nc(SCC(=O)NCc2ccc3c(c2)OCO3)c(C#N)c2c1CCCC2 | i | i | 91 | i | i | i | i
N#CC1=C2SCN(c3ccccc3)CN2C(=O)CC1c1cccs1 (stereo not drawn) | i | i | i | i | nt | nt | nt
CNC(=O)c1ccccc1Sc1ccccc1CO | i | i | i | i | nt | nt | nt
